Assay results gathered from unrelated publications.
Each line is one published result; the experiments were not run side by side.
Organism: Trypanosoma cruzi
Read-out: parasite growth

SMILES | technique | cell line | strain | time | notes | IC50 [µM]
O=C(N[C@@H](Cc1ccccc1)C(=O)c1cc(-c2ccccc2)on1)[C@H](Cc1ccccc1)NC(=O)N1CCOCC1 (single isomer, unassigned) |  |  | TULAHUEN |  | intracellular, amastigote | > 64
O=C(Cn1ccnc1[N+](=O)[O-])NCc1ccccc1 |  | L929 | TULAHUEN | 7 days | intracellular, amastigote | 3.84
c1ccc(CN2CCN(c3nc(-c4ccccn4)nc4ccccc34)CC2)cc1 | imaging | U2OS |  |  | intracellular, amastigote | 3
CCCCCCCCCCCCCC#CC(=O)O |  | rat Myoblast |  |  | intracellular, amastigote | 80
O=C(N[C@@H](Cc1ccccc1)C(=O)c1ncc(-c2ccccc2)o1)[C@H](Cc1ccccc1)NC(=O)N1CCOCC1 |  |  | TULAHUEN |  | intracellular, amastigote | 29.1
C=C1CC[C@@H](O)[C@]2(C)CC[C@H]3C(=C)C(=O)O[C@@H]3[C@@H]12 |  |  |  | 72 h | epimastigote | > 50
c1ccc2c(N3CCCCC3)nc(-c3cnccn3)nc2c1 | imaging | U2OS |  |  | intracellular, amastigote | 18.6
C[C@@H]1[C@H](O)[C@@H](C)/C=C/C=C/C=C/C=C/C=C/C=C/C=C/[C@H](O[C@@H]2O[C@H](C)[C@@H](O)[C@H](N)[C@@H]2O)C[C@@H]2O[C@](O)(C[C@@H](O)C[C@@H](O)[C@H](O)CC[C@@H](O)C[C@@H](O)CC(=O)O[C@H]1C)C[C@H](O)[C@H]2C(=O)O |  | NIH3T3 | TULAHUEN | 96 h | intracellular, amastigote | 0.48
O=C(Nc1ccnc(C(F)(F)F)c1)Nc1cccc2c1OC(F)(F)O2 |  |  | TULAHUEN |  | intracellular, amastigote | 2.9
C[Si](C)(C)c1cc(C(=O)[C@H](Cc2ccccc2)NC(=O)[C@H](Cc2ccccc2)NC(=O)N2CCOCC2)no1 (mixture of isomers) |  |  | TULAHUEN |  | intracellular, amastigote | > 64
O=C(Cn1ccnc1[N+](=O)[O-])NCc1ccccc1 |  |  |  |  | epimastigote | 23
FC(F)(F)c1ccccc1-c1nc(N2CCC(c3ccccn3)C2)c2ccccc2n1 (stereo not drawn) | imaging | U2OS |  |  | intracellular, amastigote | 7.43
Cc1cc(NC(=O)Nc2ccc3c(c2)OC(F)(F)O3)cc(C(F)(F)F)n1 |  |  | TULAHUEN |  | intracellular, amastigote | 1.1
O=C(N[C@@H](Cc1ccccc1)C(=O)c1noc(-c2ccccc2)n1)[C@H](Cc1ccccc1)NC(=O)N1CCOCC1 |  |  | TULAHUEN |  | intracellular, amastigote | 27.7
COc1ccc(Nc2nc(-c3cccnc3)nc3ccccc23)cc1 | imaging | U2OS |  |  | intracellular, amastigote | 6.33
